How the values were obtained:
Type in all cases: cell-based
Raji [1] = assay: Inhibition of 12-O-tetradecanoylphorbol-13-acetate-induced EBV-early antigen activation in human Raji cells assessed as EA activation at 32 nmol relative to 12-O-tetradecanoylphorbol-13-acetate; parameters: scale not given: the % may be the effect or the level left; details: human gammaherpesvirus 4
Method in brief: (§1)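 Raji cells at 10^6 cells/mL resuspended in RPMI 1640 with 10% FCS, 4 mM n-butyric acid as inducer and 32 pmol TPA (20 ng/mL in DMSO), plus test agent in DMSO (32, 16, 3.2 or 0.32 nmol). Held 37 °C for 48 h. EA-positive cells scored blind, at least 500 cells per assay. Values are % of the TPA positive control (100%), ± s.d.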

Raji [2] = assay: Inhibition of 12-O-tetradecanoylphorbol-13-acetate-induced EBV-early antigen activation in human Raji cells assessed as EA activation at 16 nmol relative to 12-O-tetradecanoylphorbol-13-acetate; parameters: scale not given: the % may be the effect or the level left; details: human gammaherpesvirus 4; method in brief: as §1
Raji [3] = assay: Inhibition of 12-O-tetradecanoylphorbol-13-acetate-induced EBV-early antigen activation in human Raji cells assessed as EA activation at 3.2 nmol relative to 12-O-tetradecanoylphorbol-13-acetate; parameters: scale not given: the % may be the effect or the level left; details: human gammaherpesvirus 4; method in brief: as §1
Raji [4] = assay: Inhibition of 12-O-tetradecanoylphorbol-13-acetate-induced EBV-early antigen activation in human Raji cells assessed as EA activation at 0.32 nmol relative to 12-O-tetradecanoylphorbol-13-acetate; parameters: scale not given: the % may be the effect or the level left; details: human gammaherpesvirus 4; method in brief: as §1
[5] = Cytotoxicity against human Raji cells assessed as cell viability at 32 nmol by trypan blue staining; details: read-out: Activity
Method in brief: (§2)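 Raji cells grown to 10^6 cells/mL, pelleted and resuspended in RPMI 1640 with 10% FCS, 4 mM n-butyric acid and 32 pmol TPA (20 ng/mL). Test agent added in DMSO at mole ratios to TPA (1000 = 32 nmol, 500 = 16 nmol, 100 = 3.2 nmol, 10 = 0.32 nmol). Incubated 37 °C for 48 h. Viability counted by hemocytometer with Trypan Blue.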

[6] = Cytotoxicity against human Raji cells assessed as cell viability at 16 nmol by trypan blue staining; details: read-out: Activity; method in brief: as §2
[7] = Cytotoxicity against human Raji cells assessed as cell viability at 3.2 nmol by trypan blue staining; details: read-out: Activity; method in brief: as §2
[8] = Cytotoxicity against human Raji cells assessed as cell viability at 0.32 nmol by trypan blue staining; details: read-out: Activity; method in brief: as §2

Row | SMILES | Activity (Raji [1]) [%] | Activity (Raji [2]) [%] | Activity (Raji [3]) [%] | Activity (Raji [4]) [%] | viability at 32 nmol [5] [%] | viability at 16 nmol [6] [%] | viability at 3.2 nmol [7] [%] | viability at 0.32 nmol [8] [%]
1 | CC(O)(CC1C=C(CO)C(=O)O1)C1COc2ccc3ccc(=O)oc3c2O1 (stereo not given) [CLAUSLACTONE D] | 19.6 | 52.3 | 84.8 | 100 | 60 | > 80 | > 80 | > 80
2 | CC1(CC2C=C(CO)C(=O)O2)OC1COc1ccc2ccc(=O)oc2c1 (stereo not given) [CLAUSLACTONE J] | 27.4 | 65.8 | 85.2 | 100 | 60 | > 80 | > 80 | > 80
3 | C=C1CC(CC2(C)OC2COc2ccc3ccc(=O)oc3c2)OC1=O (stereo not given) [CLAUSLACTONE F] | 29.3 | 62.7 | 89.6 | 100 | 60 | > 80 | > 80 | > 80
4 | COc1ccc2ccc(=O)oc2c1 [HERNIARIN] | 0 | 71.7 | 100 | 100 | 30 | 60 | > 80 | > 80
5 | CC1(O)CC(CC2(C)OC2COc2ccc3ccc(=O)oc3c2)OC1=O (stereo not given) [CLAUSLACTONE H] | 25.1 | 60.4 | 88.4 | 100 | 60 | > 80 | > 80 | > 80
6 | CC1(O)CC(CC(C)(O)C2COc3ccc4ccc(=O)oc4c3O2)OC1=O (stereo not given) [CLAUSLACTONE B] | 17.1 | 50.5 | 82.7 | 100 | 60 | > 80 | > 80 | > 80
7 | CC(O)(CC1CC(O)(CO)C(=O)O1)C1COc2ccc3ccc(=O)oc3c2O1 (stereo not given) [CLAUSLACTONE C] | 10.3 | 46.9 | 80.1 | 95.3 | 60 | > 80 | > 80 | > 80
8 | C=C1CC(CC(C)(O)C2COc3ccc4ccc(=O)oc4c3O2)OC1=O (stereo not given) [CLAUSLACTONE A] | 26.4 | 59.2 | 85.2 | 100 | 60 | > 80 | > 80 | > 80
9 | C=C1CC(C/C(C)=C/COc2ccc3ccc(=O)oc3c2O)OC1=O (stereo not given) [CLAUSLACTONE E] | 22.4 | 58.8 | 86.2 | 100 | 60 | > 80 | > 80 | > 80
10 | C/C(=C\COc1ccc2ccc(=O)oc2c1)CC1CC(O)(CO)C(=O)O1 (stereo not given) [CLAUSLACTONE I] | 20.6 | 54.3 | 82.5 | 100 | 60 | > 80 | > 80 | > 80

— ChEMBL document CHEMBL1155580, “Chemical constituents of Clausena excavata: isolation and structure elucidation of novel furanone-coumarins with inhibitory effects for tumor-promotion” (J Nat Prod, 2000)
